Measured values from ChEMBL document CHEMBL2146480, “Discovery of Phenylaminopyridine Derivatives as Novel HIV-1 Non-nucleoside Reverse Transcriptase Inhibitors” (ACS Med Chem Lett, 2012).
pEC50, pIC50: −log10 of the molar value. In brackets after ≈: the same amount, converted by molar mass.

Columns and labels:
[1] = system: Human immunodeficiency virus 1; test: Antiviral activity against wild type HIV1 LAI infected in human CEM174 cells assessed as inhibition of viral replication preincubated for 1 hr prior to viral infection measured after 5 days; type: functional, organism-based; conditions: Human immunodeficiency virus 1, LAI
[2] = Cytotoxicity against human CEM174 cells assessed as cell viability; type: cell-based
Method in brief: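 Values are geometric means of two determinations, each within 25% of the mean.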

[3] = Solubility of the compound in distilled water at pH 7.4; type: physicochemical
[4] = target: Human immunodeficiency virus type 1 reverse transcriptase (Human immunodeficiency virus 1, UniProt Q72547); test: Inhibition of RNA-dependent DNA polymerase activity of wild type N-terminal His6x-tagged HIV 1 reverse transcriptase p66/p51 expressed in Escherichia coli (DE3) rosetta cells preincubated for 30 mins by SPA assay
[5] = target: Human immunodeficiency virus type 1 reverse transcriptase (Human immunodeficiency virus 1, UniProt Q72547, K103N); test: Inhibition of RNA-dependent DNA polymerase activity of N-terminal His6x-tagged HIV 1 reverse transcriptase K103N mutant expressed in Escherichia coli (DE3) rosetta cells preincubated for 30 mins by SPA assay
[6] = target: Human immunodeficiency virus type 1 reverse transcriptase (Human immunodeficiency virus 1, UniProt Q72547, Y181C); test: Inhibition of RNA-dependent DNA polymerase activity of N-terminal His6x-tagged HIV 1 reverse transcriptase Y181C mutant expressed in Escherichia coli (DE3) rosetta cells preincubated for 30 mins by SPA assay
[7] = Solubility of the compound in distilled water at pH 2.1; type: physicochemical
[8] = Volume of distribution in rat at 0.94 mg/kg, iv and 9.44 mg/kg, po; type: ADME, organism-based; conditions: in vivo
Method in brief: (§1)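 Rats given a single iv dose of 0.94 mg/kg and a single oral dose of 9.44 mg/kg. Both iv and po formulations were 1.0 mg/mL in 20% HP-β-CD. Vd, oral AUC, F, clearance and t1/2 were derived from plasma exposure.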

[9] = AUC in rat 9.44 mg/kg, po; type: ADME, organism-based; parameters: dose 9.44 mg/kg, route oral; conditions: plasma; method in brief: as §1
[10] = Oral bioavailability in rat at 9.44 mg/kg; type: ADME, organism-based; conditions: in vivo; method in brief: as §1
[11] = Clearance in rat at 0.94 mg/kg, iv and 9.44 mg/kg, po; type: ADME, organism-based; conditions: in vivo; method in brief: as §1
[12] = Half life in rat at 0.94 mg/kg, iv and 9.44 mg/kg, po; type: ADME, organism-based; conditions: in vivo; method in brief: as §1
[13] = Induction of CYP3A4 mRNA expression in human Fa2N-4 cells up to 10 uM after 24 hrs; type: ADME, cell-based; conditions: fa2n-4, 24 h
[14] = Solubility of the compound in distilled water; type: physicochemical
Method in brief: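 Solubility was measured on the HCl salt in distilled water.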

[15] = Half life in rat at 1.10 mg/kg, iv and 10.7 mg/kg, po; type: ADME, organism-based; conditions: in vivo
Method in brief: (§2)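 Both routes were formulated at 1.0 mg/mL in 50% PEG. Parameters reported are Vd, AUCpo, oral bioavailability, clearance and half-life.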

[16] = Volume of distribution in rat at 1.10 mg/kg, iv and 10.7 mg/kg, po; type: ADME, organism-based; conditions: in vivo, 1.1 mg/kg; method in brief: as §2
[17] = AUC in rat at 10.7 mg/kg, po; type: ADME, organism-based; parameters: dose 10.7 mg/kg, route oral; conditions: plasma; method in brief: as §2
[18] = Oral bioavailability in rat at 10.7 mg/kg; type: ADME, organism-based; conditions: in vivo; method in brief: as §2
[19] = Clearance in rat at 1.10 mg/kg, iv and 10.7 mg/kg, po; type: ADME, organism-based; conditions: in vivo, 1.1 mg/kg; method in brief: as §2
[20] = system: Human immunodeficiency virus type 1 reverse transcriptase (Human immunodeficiency virus 1), Q72547 [UNDEFINED MUTATION]; test: Resistant ratio of IC50 for HIV 1 reverse transcriptase K103N mutant to IC50 for wild type HIV 1 reverse transcriptase
Method in brief: (§3)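 Fold resistance is IC50 against the mutant RT divided by IC50 against wild-type RT. Both IC50s come from the RNA-dependent DNA polymerase inhibition assay, each taken as the geometric mean of two determinations.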

[21] = system: Human immunodeficiency virus 1; test: Resistant ratio of IC50 for HIV 1 reverse transcriptase Y181C mutant to IC50 for wild type HIV 1 reverse transcriptase; method in brief: as §3
[22] = target: Voltage-gated inwardly rectifying potassium channel KCNH2 (Homo sapiens, UniProt Q12809); test: Inhibition of recombinant human ERG channel IKr expressed in CHO cells by patch clamp assay
[23] = Half life in rat at 1.19 mg/kg, iv and 10.9 mg/kg, po; type: ADME, organism-based; conditions: in vivo
Method in brief: (§4)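 The iv and po formulation was 1.0 mg/mL in 40% PEG. Vd, AUCpo, F, clearance and t1/2 were derived.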

[24] = Volume of distribution in rat at 1.19 mg/kg, iv and 10.9 mg/kg, po; type: ADME, organism-based; conditions: in vivo; method in brief: as §4
[25] = AUC in rat at 10.9 mg/kg, po; type: ADME, organism-based; parameters: dose 10.9 mg/kg, route oral; conditions: plasma; method in brief: as §4
[26] = Oral bioavailability in rat at 10.9 mg/kg; type: ADME, organism-based; conditions: in vivo; method in brief: as §4
[27] = Clearance in rat at 1.19 mg/kg, iv and 10.9 mg/kg, po; type: ADME, organism-based; conditions: in vivo; method in brief: as §4

Sequence of Voltage-gated inwardly rectifying potassium channel KCNH2 (Q12809 whole entry): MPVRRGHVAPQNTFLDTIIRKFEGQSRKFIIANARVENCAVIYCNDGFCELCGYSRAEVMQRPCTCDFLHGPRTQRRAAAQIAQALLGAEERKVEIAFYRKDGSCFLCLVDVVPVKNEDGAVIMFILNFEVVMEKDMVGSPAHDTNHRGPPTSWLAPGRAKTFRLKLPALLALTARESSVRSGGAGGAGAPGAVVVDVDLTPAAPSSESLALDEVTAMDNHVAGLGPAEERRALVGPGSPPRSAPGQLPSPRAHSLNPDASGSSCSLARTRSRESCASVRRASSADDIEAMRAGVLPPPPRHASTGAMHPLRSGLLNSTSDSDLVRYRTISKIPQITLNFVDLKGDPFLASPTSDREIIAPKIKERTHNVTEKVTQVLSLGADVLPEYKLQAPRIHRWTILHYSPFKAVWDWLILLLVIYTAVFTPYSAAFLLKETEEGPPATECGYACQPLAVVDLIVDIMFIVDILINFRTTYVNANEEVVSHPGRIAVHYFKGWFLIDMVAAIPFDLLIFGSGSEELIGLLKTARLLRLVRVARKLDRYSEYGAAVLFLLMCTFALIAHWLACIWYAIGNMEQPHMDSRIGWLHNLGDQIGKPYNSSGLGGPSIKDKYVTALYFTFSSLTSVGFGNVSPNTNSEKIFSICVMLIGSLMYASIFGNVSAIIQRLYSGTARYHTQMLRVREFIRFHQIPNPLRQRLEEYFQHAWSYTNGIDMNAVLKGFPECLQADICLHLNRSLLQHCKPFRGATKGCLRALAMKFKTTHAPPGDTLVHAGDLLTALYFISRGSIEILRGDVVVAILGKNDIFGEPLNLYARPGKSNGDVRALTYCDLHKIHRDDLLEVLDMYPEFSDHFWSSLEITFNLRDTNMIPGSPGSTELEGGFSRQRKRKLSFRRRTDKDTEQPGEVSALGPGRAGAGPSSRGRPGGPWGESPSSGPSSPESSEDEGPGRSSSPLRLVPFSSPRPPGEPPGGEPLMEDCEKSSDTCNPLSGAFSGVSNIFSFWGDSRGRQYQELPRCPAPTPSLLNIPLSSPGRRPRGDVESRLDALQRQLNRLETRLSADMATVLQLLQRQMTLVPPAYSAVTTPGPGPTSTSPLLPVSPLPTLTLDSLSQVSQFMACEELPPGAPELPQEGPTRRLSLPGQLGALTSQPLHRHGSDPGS

`Cc1ccccc1-c1ccnc(NCc2cc(-c3ccccc3)[nH]n2)c1` showed a pEC50 [1] of 6.83 and a CC50 [2] of over 10000 nM.

Work on `Cc1ccccc1-c1cnnc(NCc2cc(-c3ccccc3)[nH]n2)n1` yielded a pEC50 [1] of 6.91 and a CC50 [2] of over 10000 nM.

Work on `Cc1ccccc1-c1cncc(NCc2cc(-c3ccccc3)[nH]n2)n1` yielded a pEC50 [1] of 6.04 and a CC50 [2] of over 10000 nM.

In the case of `Cc1ccccc1-c1cccc(NCc2cc(-c3ccccc3)[nH]n2)n1`, the pEC50 [1] was under 5.00 and the CC50 [2] was over 10000 nM.

Work on `Cc1cc(C#N)ccc1-c1ccnc(NCc2n[nH]c3nc(F)ccc23)c1` yielded a pEC50 [1] of 9.46, a CC50 [2] of over 10000 nM and a solubility [3] of 1.8 µM (≈ 0.645 µg/mL). It also gave a pIC50 [4] of 8.72, a pIC50 [5] of 8.00 and a pIC50 [6] of 8.11.

Work on `Cc1ccccc1-c1cccc(NCc2cc(-c3ccccc3)[nH]n2)c1` yielded a pEC50 [1] of 5.66 and a CC50 [2] of over 10000 nM.

Work on `Cc1ccnc2c1NC(=O)c1cccnc1N2C1CC1` [NEVIRAPINE] yielded a pEC50 [1] of 6.82 and a CC50 [2] of over 10000 nM.

Molecule `N#Cc1cc(Cl)cc(Oc2cc(OCc3n[nH]c4nc(N)ccc34)ccc2Cl)c1` has a CC50 [2] of over 10000 nM.

With `Cc1ccc(-c2cnnc(NCc3cc(-c4ccccc4)[nH]n3)n2)cc1` the pEC50 [1] was under 5.00 and the CC50 [2] was over 10000 nM.

`c1ccc(-c2cnnc(NCc3cc(-c4ccccc4)[nH]n3)n2)cc1` gave a pEC50 [1] of 5.89 and a CC50 [2] of over 10000 nM.

`Cc1cc(C#N)ccc1-c1ccnc(NCc2n[nH]c(-c3ccccn3)c2Cl)c1` gave a pEC50 [1] of 9.70, a CC50 [2] of over 10000 nM and a solubility [3] of 1.1 µM (≈ 0.441 µg/mL). It also gave a solubility [7] of 132 µM (≈ 52.9 µg/mL), a pIC50 [4] of 8.52 and a pIC50 [5] of 7.80. It also gave a pIC50 [6] of 8.10, a Vd [8] of 1.1 L/kg and an AUC [9] of 67 µM·h. The bioavailability [10] was 127%, the clearance [11] was 8.2 mL/min/kg and the half-life [12] was 2 h. The Activity [13] was “Not Active”.

For `Cc1cc(C#N)ccc1-c1ccnc(NCc2n[nH]c(-c3ccccn3)c2Cl)c1.Cl`, the solubility [14] was 100 µM.

Molecule `Cc1cc(C#N)ccc1-c1ccnc(NCc2n[nH]c3nc(N)ccc23)c1` has a pEC50 [1] of 8.72, a CC50 [2] of over 10000 nM and a solubility [3] of 0.34 µM (≈ 0.121 µg/mL). It also gave a solubility [7] of over 884 µM, a pIC50 [4] of 8.23 and a pIC50 [5] of 7.44. For the same molecule, the pIC50 [6] was 7.80, the half-life [15] was 2.5 h and the Vd [16] was 1.26 L/kg. It also gave an AUC [17] of 20 µM·h, a bioavailability [18] of 72% and a clearance [19] of 14 mL/min/kg.

`Cc1cc(C#N)ccc1-c1ccnc(NCc2cc(-c3ccccn3)[nH]n2)c1` showed a pEC50 [1] of 8.44, a CC50 [2] of over 10000 nM and a solubility [3] of 0.71 µM (≈ 0.26 µg/mL). The solubility [7] was over 545 µM, the pIC50 [4] was 8.00 and the pIC50 [5] was 6.87. For the same molecule, the Ratio IC50 [20] was 13, the pIC50 [6] was 7.08 and the Ratio IC50 [21] was 8.4. For the same molecule, the pIC50 [22] was 5.96.

For `Cc1ccccc1-c1ccnc(NCc2cc(-c3ccccc3)[nH]n2)n1`, the pEC50 [1] was 6.44 and the CC50 [2] was over 10000 nM.

Molecule `Cc1cc(C#N)ccc1-c1cncc(NCc2cc(-c3ccccc3)[nH]n2)c1` has a pEC50 [1] of 7.80 and a CC50 [2] of over 10000 nM.

Work on `Cc1ccccc1-c1cncc(NCc2cc(-c3ccccc3)[nH]n2)c1` yielded a pEC50 [1] of 5.92 and a CC50 [2] of over 10000 nM.

Work on `Cc1cc(C#N)ccc1-c1ccnc(NCc2n[nH]c(-c3ccccc3)c2Cl)c1` yielded a pEC50 [1] of 8.17, a CC50 [2] of over 10000 nM and a solubility [3] of 2.1 µM (≈ 0.84 µg/mL). It also gave a solubility [7] of 45 µM (≈ 18 µg/mL), a pIC50 [4] of 8.29 and a pIC50 [5] of 7.96. The pIC50 [6] was 8.20, the half-life [23] was 3.1 h and the Vd [24] was 2.08 L/kg. It also gave an AUC [25] of 34 µM·h, a bioavailability [26] of 71% and a clearance [27] of 8.7 mL/min/kg.

For `Cc1cc(C#N)ccc1-c1cnnc(NCc2cc(-c3ccccc3)[nH]n2)n1`, the pEC50 [1] was 8.77 and the CC50 [2] was over 10000 nM.

`Cc1cc(C#N)ccc1-c1ccnc(NCc2cc(-c3ccccc3)[nH]n2)n1` gave a pEC50 [1] of 8.37 and a CC50 [2] of over 10000 nM.

Work on `Cc1cccc(C)c1-c1cnnc(NCc2cc(-c3ccccc3)[nH]n2)n1` yielded a pEC50 [1] of 8.49 and a CC50 [2] of over 10000 nM.

`Cc1cccc(-c2cnnc(NCc3cc(-c4ccccc4)[nH]n3)n2)c1` showed a pEC50 [1] of 5.64 and a CC50 [2] of over 10000 nM.

With `Cc1cc(C#N)ccc1-c1ccnc(NCc2n[nH]c3ncccc23)c1` the pEC50 [1] was 8.96, the CC50 [2] was over 10000 nM and the solubility [3] was 3.7 µM (≈ 1.26 µg/mL). For the same molecule, the solubility [7] was over 881 µM, the pIC50 [4] was 8.92 and the pIC50 [5] was 8.00. The pIC50 [6] was 8.25.

In the case of `Cc1cc(C#N)ccc1-c1ccnc(NCc2cc(-c3ccccc3)[nH]n2)c1`, the pEC50 [1] was 9.10 and the CC50 [2] was over 10000 nM.

With `c1ccc(-c2cc(CNc3nncc(-c4cccc5ccccc45)n3)n[nH]2)cc1` the pEC50 [1] was 6.58 and the CC50 [2] was over 10000 nM.

`Cc1cc(C#N)ccc1-c1ccnc(NCc2n[nH]c3nc(N)ccc23)c1.Cl` gave a solubility [14] of over 4220 µM.
